Source: ChEMBL document CHEMBL1124464, “Peripherally acting enkephalin analogues. 2. Polar tri- and tetrapeptides” (1989)

Experiments:
Type in all cases: functional
Cavia porcellus = organism: Cavia porcellus; assay: Inhibition of electrically induced contractions on the guinea pig ileum; conditions: read-out: ED50 (the source's name)
Procedure, shortened: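 Guinea pig ileum contractions evoked by coaxial stimulation at 0.1 Hz, 0.5-ms pulses, supramaximal voltage, recorded isometrically; dose-response curves built with 15-min washout between doses.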

Mus musculus [1] = assay: Antinociceptive activity of subcutaneously administered compound in acetic acid (AA) induced writhing mice; conditions: sc
Procedure, shortened: (§1)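 Male TFW mice, groups of five to six, given drug subcutaneously (10 mL kg-1), then ip acetic acid 0.6% at 25 mL kg-1. Writhes counted for 5 min beginning 15 min after acetic acid. ED50 = dose reducing writhes 50% versus vehicle, by linear regression.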

Mus musculus [2] = assay: Antinociceptive activity of subcutaneously administered compound in phenyl-p-benzoquinone induced writhing mice; conditions: Mus musculus, sc; read-out: ED50
Procedure, shortened: (§2)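 Groups of five to six female CD1 mice given drug subcutaneously (10 mL kg-1) 30 min before ip phenyl-p-benzoquinone 2.5 mg kg-1. Writhes (abdominal constrictions/hind-limb extensions) counted over 2.5 min from 10 min post-PBQ. ED50, the dose giving 50% fewer writhes than vehicle, from linear regression.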

Mus musculus [3] = assay: Antinociceptive activity of perorally administered compound (20 mg) in phenyl-p-benzoquinone induced writhing mice
Procedure, shortened: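 Female CD1 mice (Charles River), groups of five to six, dosed orally by blunt intragastric needle (10 mL kg-1) 30 min before ip PBQ at 2.5 mg kg-1. Abdominal constrictions/hind-limb extensions were counted over 2.5 min starting 10 min after PBQ. ED50 is the dose halving writhes versus vehicle, estimated by linear regression.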

Rodentia sp. [4] = assay: Antinociceptive activity in the hot plate test (central activity) in rodents, when compound administered subcutaneously at 10 mg
Procedure, shortened: (§3)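 Male CFLP mice, groups of five to six, placed on a copper surface held at 55 °C; latency to paw licking/shaking or jumping recorded, 30-s cut-off. Drug given subcutaneously at 10 mL kg-1. ED50 = dose doubling response latency versus vehicle, by parallel-line probit analysis.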

Mus musculus [5] = organism: Mus musculus; assay: Dose ratio in the presence and absence of the peripheral opioid antagonist in N-methyl-nalorphine in AA writhing mice
Procedure, shortened: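 Acetic acid (0.6%, ip) writhing in male TFW mice; N-methylnalorphine 11.5 mg kg-1 ip 20 min before subcutaneous agonist. Writhes counted 5 min from 15 min post-irritant. Dose ratio taken as the shift between parallel regression lines with and without antagonist.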

Mus musculus [6] = assay: Antinociceptive activity of subcutaneously administered compound (1 mg) in phenyl-p-benzoquinone induced writhing mice; procedure, shortened: as §2
Rodentia sp. [7] = assay: Antinociceptive activity in the hot plate test (central activity) in rodents, when compound administered subcutaneously at 20 mg; procedure, shortened: as §3
Mus musculus [8] = assay: Antinociceptive activity of subcutaneously administered compound (30 mg) in acetic acid (AA) induced writhing mice; procedure, shortened: as §1
Mus musculus [9] = assay: Antinociceptive activity of subcutaneously administered compound (100 mg) in acetic acid (AA) induced writhing mice; procedure, shortened: as §1
Mus musculus [10] = assay: Antinociceptive activity of perorally administered compound in phenyl-p-benzoquinone induced writhing mice; conditions: po
Procedure, shortened: (§4)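 Female CD1 mice, groups of five to six, dosed orally by blunt intragastric needle (10 mL kg-1) 30 min before ip phenyl-p-benzoquinone 2.5 mg kg-1. Abdominal constrictions/hind-limb extensions counted over 2.5 min starting 10 min after PBQ. ED50 = dose halving writhes versus vehicle, by linear regression.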

Rodentia sp. [11] = assay: Antinociceptive activity in the hot plate test (central activity) in rodents, when compound administered subcutaneously at 100 mg; procedure, shortened: as §3
Mus musculus [12] = assay: (§5) Antinociceptive activity in the hot plate test (central activity) in rodents, when compound administered subcutaneously at 50 mg
Procedure, shortened: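 Male CFLP mice (Hacking and Churchill), groups of five to six, dosed sc at 10 mL kg-1 and placed on a copper surface held at 55 °C. Signs of discomfort (paw licking/shaking, jumping) were scored, with a 30-s cut-off. ED50 is the dose doubling response latency versus vehicle, estimated by parallel-line probit analysis.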

Rodentia sp. [13] = assay: as §5; procedure, shortened: as §3
Mus musculus [14] = assay: Antinociceptive activity of perorally administered compound (50 mg) in phenyl-p-benzoquinone induced writhing mice; procedure, shortened: as §4

Row | SMILES | EC50 (Cavia porcellus) [nM] | ED50 (Mus musculus [1]) [mg/kg] | ED50 (Mus musculus [2]) [mg/kg] | Inhibition (Mus musculus [3]) [%] | Ratio (Mus musculus [5]) | Inhibition (Mus musculus [6]) [%] | further results
1 | CC(=O)O.CCN(CCc1ccc(Br)cc1)C(=O)CNC(=O)[C@@H](CCCN=C(N)N)NC(=O)[C@H](Cc1ccc(O)cc1)N=C(N)N | 216 | 0.35 | 3.4 | 15 | 1.5 | – | Inhibition (Rodentia sp. [4]): 0%
2 | CC(=O)O.CCN(CCc1ccc2ccccc2c1)C(=O)CNC(=O)[C@@H](CCCN=C(N)N)NC(=O)[C@@H](N)Cc1ccc(O)cc1 | – | – | – | 0 | – | 27 | –
3 | CC(=O)O.CCN(Cc1ccc(F)cc1)C(=O)CNC(=O)[C@@H](CCCN=C(N)N)NC(=O)[C@@H](N)Cc1ccc(O)cc1 | 63.8 | 0.09 | 10.4 | – | 3.9 | – | Inhibition (Rodentia sp. [7]): 0%
4 | CC(=O)O.CCN(CCc1ccc(S(N)(=O)=O)cc1)C(=O)CNC(=O)[C@@H](CCCN=C(N)N)NC(=O)[C@H](Cc1ccc(O)cc1)N=C(N)N | 4900 | – | – | – | – | – | Inhibition (Mus musculus [8]): 0%
5 | CC(=O)O.CCN(CCc1cccs1)C(=O)CNC(=O)[C@@H](CCCN=C(N)N)NC(=O)[C@@H](N)Cc1ccc(O)cc1 | – | – | – | 21 | – | 0 | –
6 | CC(=O)O.CCN(CCc1ccc(S(N)(=O)=O)cc1)C(=O)CNC(=O)[C@@H](CCCN=C(N)N)NC(=O)[C@@H](N)Cc1ccc(O)cc1 | 11000 | – | – | – | – | – | Inhibition (Mus musculus [9]): 0%
7 | CC(=O)O.CCN(Cc1ccc(-c2ccccc2)cc1)C(=O)CNC(=O)[C@@H](CCCN=C(N)N)NC(=O)[C@@H](N)Cc1ccc(O)cc1 | – | – | – | 0 | – | 13 | –
8 | CC(=O)O.CCN(CCc1ccc([N+](=O)[O-])o1)C(=O)CNC(=O)[C@@H](CCCN=C(N)N)NC(=O)[C@@H](N)Cc1ccc(O)cc1 | – | – | – | 0 | – | 0 | –
9 | CC(=O)O.CCN(CCc1ccc([N+](=O)[O-])cc1)C(=O)CNC(=O)[C@@H](CCCN=C(N)N)NC(=O)[C@@H](N)Cc1ccc(O)cc1 | 48.6 | 3.1 | 17.5 | – | 4.5 | – | ED50 (Mus musculus [10]): 43.5 mg/kg; Inhibition (Rodentia sp. [11]): 0%
10 | CC(=O)O.CCN(CCc1ccc([N+](=O)[O-])o1)C(=O)CNC(=O)[C@@H](CCCN=C(N)N)NC(=O)[C@H](Cc1ccc(O)cc1)N=C(N)N | – | – | – | 15 | – | 17 | –
11 | CC(=O)O.CCN(CCc1ccc(Cl)c(Cl)c1)C(=O)CNC(=O)[C@@H](CCCN=C(N)N)NC(=O)[C@H](Cc1ccc(O)cc1)N=C(N)N | < 100 | 0.62 | 0.2 | 14 | 1 | – | Inhibition (Mus musculus [12]): 0%
12 | CC(=O)O.CCN(CCc1ccco1)C(=O)CNC(=O)[C@@H](CCCN=C(N)N)NC(=O)[C@@H](N)Cc1ccc(O)cc1 | – | – | – | 0 | – | 0 | –
13 | CC(=O)O.CCN(CCCc1ccc([N+](=O)[O-])cc1)C(=O)CNC(=O)[C@@H](CCCN=C(N)N)NC(=O)[C@@H](N)Cc1ccc(O)cc1 | 1800 | – | – | – | – | – | Inhibition (Mus musculus [8]): 0%
14 | CC(=O)O.CCN(Cc1ccccc1[N+](=O)[O-])C(=O)CNC(=O)[C@@H](CCCN=C(N)N)NC(=O)[C@@H](N)Cc1ccc(O)cc1 | 522 | 6.1 | 60.3 | – | 2.8 | – | Inhibition (Rodentia sp. [13]): 0%
15 | CC(=O)O.CCN(CCc1ccc(Br)cc1)C(=O)CNC(=O)[C@@H](CCCN=C(N)N)NC(=O)[C@@H](N)Cc1ccc(O)cc1 | < 100 | – | – | 0 | – | 10 | Inhibition (Mus musculus [9]): 0%; Inhibition (Rodentia sp. [11]): 0%
16 | CC(=O)O.CCN(CCc1ccccc1[N+](=O)[O-])C(=O)CNC(=O)[C@@H](CCCN=C(N)N)NC(=O)[C@@H](N)Cc1ccc(O)cc1 | 118 | 2.7 | 31 | – | 6.4 | – | Inhibition (Mus musculus [14]): 0%; Inhibition (Rodentia sp. [7]): 0%
17 | CC(=O)O.CCN(CCc1ccccc1F)C(=O)CNC(=O)[C@@H](CCCN=C(N)N)NC(=O)[C@@H](N)Cc1ccc(O)cc1 | 22 | 0.3 | 13.7 | – | 13.3 | – | Inhibition (Mus musculus [14]): 0%; Inhibition (Rodentia sp. [4]): 0%
